2 compounds from ChEMBL document CHEMBL4014335, “Activation of Phenyl 4-(2-Oxo-3-alkylimidazolidin-1-yl)benzenesulfonates Prodrugs by CYP1A1 as New Antimitotics Targeting Breast Cancer Cells” (J Med Chem, 2017) can be followed below.

The source made the active and inactive calls. The rule behind the calls is not given here.

Series [1] concerns MCF7. The experiment in a line: Cell cycle arrest in human MCF7 cells assessed as accumulation at G2/M phase at 8 nM after 24 hrs by DAPI-staining based FACS analysis (reference value: 22.3%). The series is classed as functional. On the technique in general: Flow cytometry measures light scatter and fluorescence of single cells or particles in a stream.
Series [2] has as its system MDA-MB-468. The experiment in a line: Cell cycle arrest in human MDA-MB-468 cells assessed as accumulation at S phase at 8 nM after 24 hrs by DAPI-staining based FACS analysis (reference value: 17%). The series is classed as functional.
The test system of series [3] is MDA-MB-231. In words: Cell cycle arrest in human MDA-MB-231 cells assessed as accumulation at G2/M phase at 8 nM after 24 hrs by DAPI-staining based FACS analysis (reference value: 15.5%). It is filed as functional.
The test system of series [4] is MDA-MB-468. The experiment in a line: Cell cycle arrest in human MDA-MB-468 cells assessed as accumulation at G2/M phase at 8 nM after 24 hrs by DAPI-staining based FACS analysis (reference value: 19.5%). The series is classed as functional.
In series [5] the test system is MDA-MB-231. The experiment in a line: Cell cycle arrest in human MDA-MB-231 cells assessed as accumulation at S phase at 8 nM after 24 hrs by DAPI-staining based FACS analysis (reference value: 9.7%). The series is classed as functional.
Series [6] is filed under the species Homo sapiens. In words: Destabilization of microtubule network in human MDA-MB-468 cells at 8 nM after 24 hrs by fluorescence microscopic analysis. It is filed as cell-based.
The target in a further series is T1, Cytochrome P450 1A1 (Homo sapiens, UniProt P04798).
T1 sequence (P04798 whole entry): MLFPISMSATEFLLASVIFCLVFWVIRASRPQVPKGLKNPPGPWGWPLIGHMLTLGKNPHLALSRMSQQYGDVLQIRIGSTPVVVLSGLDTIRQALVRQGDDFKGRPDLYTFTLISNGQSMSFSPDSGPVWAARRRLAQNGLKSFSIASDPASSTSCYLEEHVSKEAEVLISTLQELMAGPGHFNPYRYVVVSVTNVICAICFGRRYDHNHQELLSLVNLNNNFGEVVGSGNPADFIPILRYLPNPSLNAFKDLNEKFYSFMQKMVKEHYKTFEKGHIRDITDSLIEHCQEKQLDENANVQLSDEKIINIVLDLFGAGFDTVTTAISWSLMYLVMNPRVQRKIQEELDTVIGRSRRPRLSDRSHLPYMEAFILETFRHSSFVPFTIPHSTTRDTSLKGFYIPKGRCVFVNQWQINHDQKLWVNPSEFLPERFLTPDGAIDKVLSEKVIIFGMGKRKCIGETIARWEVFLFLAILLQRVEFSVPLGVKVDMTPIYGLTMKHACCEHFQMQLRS
The experiment in a line: Prodrug activation assessed as time required for human supersomes CYP1A1-mediated 3,4,5-trimethoxyphenyl 4-(2-oxoimidazolidin-1-yl)benzenesulfonate formation after 4 hrs by HPLC-MS analysis. It is filed as ADME. The settings on record: recombinant enzyme.

Series [7] can be described thus: Stability in human liver microsomes assessed as compound remaining after 60 mins by HPLC-MS analysis.
The species named for series [8] is Homo sapiens. In words: Destabilization of microtubule network in human MDA-MB-468 cells at 50 nM after 24 hrs by fluorescence microscopic analysis. It is filed as cell-based.
Series [9] relates to MDA-MB-468. In words: Cytotoxicity against human MDA-MB-468 cells after 72 hrs in presence of CYP inhibitor mefipristone by SRB assay. It is filed as functional, cell-based. The method in brief:
(§1)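 MDA-MB-468 cells co-incubated for 72 h with drug plus a subtoxic concentration of a CYP inhibitor. Viability read by SRB assay: TCA fixation, sulforhodamine B staining, absorbance at 530-565 nm.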
For orientation: The SRB assay estimates cell density from bound dye.

The subject of series [10] is MCF7. The experiment in a line: Cell cycle arrest in human MCF7 cells assessed as accumulation at G2/M phase at 50 nM after 24 hrs by DAPI-staining based FACS analysis (reference value: 22.3%). It is filed as functional.
Series [11] deals with MDA-MB-231. In words: Cell cycle arrest in human MDA-MB-231 cells assessed as accumulation at subG1 phase at 50 nM after 24 hrs by DAPI-staining based FACS analysis (reference value: 4.1%). The series is classed as functional.
Series [12] relates to MCF7. The experiment in a line: Antiproliferative activity against human MCF7 cells after 48 hrs by SRB assay. The series is classed as functional, cell-based. The note with it: MCF7, 48 h. Summed up: (§2)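 SRB assay run as in the NCI screen with slight modifications. Seeding: HT-29 5.0 x 10^3, M21 3.5 x 10^3, MCF7 7.5 x 10^3 cells; cells preincubated 24 h. Drug in DMSO added at 0.75 to 1.0 x 10^5 nM for 48 h. TCA fixation, sulforhodamine B staining, absorbance 530-565 nm. At least two experiments in triplicate; runs accepted only when relative SD < 10%.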

In series [13] the test system is MCF7. The experiment in a line: Cell cycle arrest in human MCF7 cells assessed as accumulation at S phase at 50 nM after 24 hrs by DAPI-staining based FACS analysis (reference value: 10.6%). It is filed as functional.
The subject of series [14] is MDA-MB-468. The experiment in a line: Cytotoxicity against human MDA-MB-468 cells after 72 hrs in presence of CYP inhibitor pentachlorophenol by SRB assay. It is filed as functional, cell-based. The method in brief: as §1
The test system of series [15] is MDA-MB-468. The experiment in a line: Cytotoxicity against human MDA-MB-468 cells after 72 hrs in presence of CYP1A1 inhibitor ketoconazole by SRB assay. The series is classed as functional, cell-based. Summed up:
(§3)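 MDA-MB-468 cells (5.0 x 10^3/well) seeded and incubated 24 h. Drug freshly dissolved in DMSO, given at 0.75 to 1.0 x 10^5 nM, together with subtoxic CYP inhibitor, for 72 h. Cells fixed with cold 10% TCA and stained with 0.1% sulforhodamine B. Bound dye taken up in 10 mM Tris, absorbance read at 530-565 nm. At least two experiments, triplicate cultures.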

Series [16] relates to MDA-MB-231. The experiment in a line: Cell cycle arrest in human MDA-MB-231 cells assessed as accumulation at G2/M phase at 50 nM after 24 hrs by DAPI-staining based FACS analysis (reference value: 15.5%). The series is classed as functional.
The test system of series [17] is MDA-MB-231. In words: Cell cycle arrest in human MDA-MB-231 cells assessed as accumulation at S phase at 50 nM after 24 hrs by DAPI-staining based FACS analysis (reference value: 9.7%). It is filed as functional.
The next series relates to Chorioallantoic membrane. The experiment in a line: Toxicity in chicken chorioallantoic membrane implanted with CYP1A1 transfected human HT1080 cells at 1 ug/egg, iv administered on day 11 post implantation measured on day 17. The series is classed as organism-based, Gallus gallus. The note with it: in vivo. The method in brief: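 Fertilized chicken eggs bearing CYP1A1-transfected HT-1080 tumors on the CAM. On day 11, drug (40 mM DMSO stock) diluted in cremophor/EtOH/PBS 6.25/6.25/87.5, final DMSO < 0.5%. Given iv in 100 µL to 10–12 eggs per group. Embryos killed on day 17, tumor wet weight recorded, deaths and toxicity signs scored. Two independent experiments, 20–24 eggs in total.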

The test system of the next series is M21. In words: Antiproliferative activity against human M21 cells after 48 hrs by SRB assay. The series is classed as functional, cell-based. The note with it: M21, 48 h. Summed up:
as §2

Series [18] can be described thus: Selectivity ratio of IC50 for human M21 cells to IC50 for human MCF7 cells. It is filed as functional. Summed up: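 Ratio is IC50 in reference line over IC50 in sensitive line. […] Cells in DMEM with 5% calf serum at 37 °C. At least two experiments, triplicate cultures; assay accepted when relative SD < 10%.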
Series [19] relates to MDA-MB-468. In words: Cytotoxicity against human MDA-MB-468 cells after 72 hrs in presence of CYP inhibitor salicylamide by SRB assay. It is filed as functional, cell-based. Summed up: as §1
In series [20] the test system is MDA-MB-468. In words: Cytotoxicity against human MDA-MB-468 cells after 72 hrs in presence of CYP1A1 inhibitor resveratrol by SRB assay. It is filed as functional, cell-based. Summed up:
as §3

The subject of series [21] is MCF7. In words: Cell cycle arrest in human MCF7 cells assessed as accumulation at G0/G1 phase at 50 nM after 24 hrs by DAPI-staining based FACS analysis (reference value: 65.5%). It is filed as functional.

For `COc1cc(OS(=O)(=O)c2ccc(N3CCNC3=O)cc2)cc(OC)c1OC`, the Activity with MCF7 [1] worked out at 44.1%; in the series with MDA-MB-468 [2] it was 13.3%; with MDA-MB-231 [3], 76.6%; in the series on MDA-MB-468 [4] it was 74.4%; in the series with MDA-MB-231 [5], 8.9%. Further, in the series listed under Homo sapiens [6], the result was Active.

Take `CCCCN1CCN(c2ccc(S(=O)(=O)Oc3cc(OC)c(OC)c(OC)c3)cc2)C1=O`: at Cytochrome P450 1A1, the Time was determined as 30 min. In addition, in series [7], the fraction remaining at 1 h came to 25%. Further, the outcome in the series listed under Homo sapiens [8], with MDA-MB-468 [9], with MDA-MB-468 [14] and in the series with MDA-MB-468 [19] was Active. For the same compound, the Activity was 90.2% in the series with MCF7 [10]; 2.1% with MDA-MB-231 [11]; 1.8% with MCF7 [13]; 15.6% with MDA-MB-231 [16]; 9.2% with MDA-MB-231 [17]; “Non-Toxic” with Chorioallantoic membrane. Also, the Activity in the series with MCF7 [21] came out at 3.7%. Moreover, the IC50 was 10 nM in the series on MCF7 [12] and 3800 nM in the series on M21. Moreover, the outcome in the series on MDA-MB-468 [15] and with MDA-MB-468 [20] was inactive. Further, the “Ratio IC50” value in series [18] is recorded as 380.

One may read the fraction remaining as the share of the starting amount still present when the sample was taken. For orientation: IC50 means the concentration needed to halve the response being measured. Low readings indicate greater potency, high ones weaker potency.
